Experimental data: ChEMBL document CHEMBL1154039, “Synthesis and biological evaluation of 1,2,4-trisubstituted imidazoles and 1,3,5-trisubstituted pyrazoles as inhibitors of transforming growth factor beta type 1 receptor (ALK5)” (Bioorg Med Chem Lett, 2009)
Activity calls are given as the source filed them. The rule behind the calls is not given here.

Tests used:
[1] = (§1) Cytotoxicity against human embryo lung […] cells at 30 uM by MTT assay; type: functional
How it was run: (§2)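 HLF cells were seeded at about 3000 per well and grown 24 h before treatment. The number of viable cells at treatment (t = 0) was measured to correct for differences in starting cell number. At the read times, MTT tetrazolium salt and phenazine methosulfate were added directly to the medium for 2–3 h.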

Homo sapiens = species: Homo sapiens; assay: as §1; type: functional; how it was run: as §2
[2] = target: T1, Activin receptor type-1B (Homo sapiens) (UniProt P36896); assay: Inhibition of ALK4 expressed in baculovirus/Sf9 cells assessed as inhibition of receptor autophosphorylation at 1 uM after 3 hrs
T1 sequence (whole entry): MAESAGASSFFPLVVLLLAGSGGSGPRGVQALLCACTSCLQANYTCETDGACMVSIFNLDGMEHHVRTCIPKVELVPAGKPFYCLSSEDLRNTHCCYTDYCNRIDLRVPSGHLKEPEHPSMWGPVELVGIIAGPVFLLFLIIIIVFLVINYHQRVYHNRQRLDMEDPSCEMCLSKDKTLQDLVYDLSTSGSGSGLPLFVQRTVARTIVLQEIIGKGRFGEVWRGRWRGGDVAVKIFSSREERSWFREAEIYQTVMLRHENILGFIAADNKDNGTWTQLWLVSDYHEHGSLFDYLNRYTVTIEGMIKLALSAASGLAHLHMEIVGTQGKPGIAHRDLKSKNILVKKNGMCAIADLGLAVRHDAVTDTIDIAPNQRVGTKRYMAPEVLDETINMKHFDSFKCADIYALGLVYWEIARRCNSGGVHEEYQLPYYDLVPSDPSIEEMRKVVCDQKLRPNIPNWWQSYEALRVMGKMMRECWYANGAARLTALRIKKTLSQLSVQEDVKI
How it was run: (§3)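 Kinase carried a C-terminal 6-His tag and was purified on a Ni2+ affinity column. The purified kinase was preincubated with compound for 30 min at 37 °C. The reaction was started with 10–8 mol/L ATP plus Smad3 substrate and run 3 h at 30 °C. Autophosphorylation was quantified from ATP consumed, using a luminescent ATP detection assay.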

[3] = target: T1, Activin receptor type-1B (Homo sapiens); assay: Inhibition of ALK4 expressed in baculovirus/Sf9 cells assessed as inhibition of receptor autophosphorylation at 0.1 uM after 3 hrs; how it was run: as §3
[4] = target: T2, Activin receptor type-1C (Homo sapiens) (UniProt Q8NER5); assay: Inhibition of ALK7 expressed in baculovirus/Sf9 cells assessed as inhibition of receptor autophosphorylation at 0.1 uM after 3 hrs; how it was run: as §3
T2 sequence (whole entry): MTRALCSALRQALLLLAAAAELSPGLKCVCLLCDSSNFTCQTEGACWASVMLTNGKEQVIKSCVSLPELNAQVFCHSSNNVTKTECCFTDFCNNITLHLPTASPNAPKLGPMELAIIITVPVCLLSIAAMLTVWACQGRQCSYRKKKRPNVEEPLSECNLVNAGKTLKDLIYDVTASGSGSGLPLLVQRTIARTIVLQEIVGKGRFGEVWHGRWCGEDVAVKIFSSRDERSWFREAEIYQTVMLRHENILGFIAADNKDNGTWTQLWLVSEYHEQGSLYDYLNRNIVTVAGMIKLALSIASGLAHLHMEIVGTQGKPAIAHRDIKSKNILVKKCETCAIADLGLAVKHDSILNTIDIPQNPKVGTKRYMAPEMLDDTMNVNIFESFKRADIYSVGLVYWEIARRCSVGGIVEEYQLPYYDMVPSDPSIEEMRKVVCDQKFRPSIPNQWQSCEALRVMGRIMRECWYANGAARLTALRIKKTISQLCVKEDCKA

[5] = target: T2, Activin receptor type-1C (Homo sapiens); assay: Inhibition of ALK7 expressed in baculovirus/Sf9 cells assessed as inhibition of receptor autophosphorylation at 1 uM after 3 hrs; how it was run: as §3
[6] = Selectivity for ALK5 over ALK7
How it was run: (§4)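 Purified C-terminally 6-His-tagged ALK4, ALK5 and ALK7, each run in a separate autophosphorylation assay. Each enzyme was preincubated with a range of compound concentrations for 30 min at 37 °C. Reactions were started with 10–8 mol/L ATP plus Smad3 and run 3 h at 30 °C. Phosphorylation was quantified as ATP consumed, using a luminescent ATP assay. Selectivity was obtained by comparing activity across the kinases.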

[7] = Selectivity for ALK5 over ALK4; how it was run: as §4
[8] = Selectivity for ALK4 over ALK7; how it was run: as §4
[9] = Selectivity for ALK4 over ALK5; how it was run: as §4

Row | Structure (SMILES) | Activity [1] | Activity (Homo sapiens) | inhibition [2] | inhibition [3] | inhibition [4] | inhibition [5] | also measured
1 | Cc1cccc(-c2nc(C(C)(C)C)cn2-c2ccc3c(c2)OCO3)n1 | 7.3% | – | – | – | – | – | –
2 | NC(=O)c1ccc(-c2cc(-c3ccc(F)cc3)n(-c3ccccc3F)n2)cc1 | 19.54% | – | – | – | – | – | –
3 | NC(=O)c1ccc(-c2cc(-c3ccc4c(c3)OCO4)n(-c3ccccc3)n2)cc1 | – | inactive | – | – | – | – | –
4 | Cc1cccc(-c2nc(-c3ccc(C(N)=O)cc3)cn2-c2ccc3c(c2)OCO3)n1 | 14.9% | – | 29.8% | 15.6% | 4.5% | 41.3% | –
5 | COc1ccc(-c2cc(-c3ccc(C#N)cc3)nn2-c2ccccc2F)cc1OC | – | inactive | – | – | – | – | –
6 | NC(=O)c1ccc(-c2cc(-c3ccc4c(c3)OCO4)n(-c3ccccc3F)n2)cc1 | – | inactive | 50.7% | 15.5% | 22.7% | 39.1% | –
7 | COc1ccc(-c2cc(-c3ccc(C#N)cc3)nn2-c2ccccn2)cc1OC | – | inactive | – | – | – | – | –
8 | COc1ccccc1-n1nc(-c2ccc(C(N)=O)cc2)cc1-c1ccc(F)cc1 | – | inactive | – | – | – | – | –
9 | NC(=O)c1ccc(-c2cn(-c3ccc4c(c3)OCO4)c(-c3ccccc3F)n2)cc1 | – | inactive | – | – | – | – | –
10 | NC(=O)c1ccc(-c2cn(-c3ccc4c(c3)OCCO4)c(-c3ccccn3)n2)cc1 | 21% | – | – | – | – | – | –
11 | N#Cc1ccc(-c2cc(-c3ccc4c(c3)OCO4)n(-c3ccccn3)n2)cc1 | – | inactive | – | – | – | – | –
12 | N#Cc1ccc(-c2cc(-c3ccccc3F)n(-c3ccc4c(c3)OCO4)n2)cc1 | 57.5% | – | – | – | – | – | –
13 | NC(=O)c1ccc(-c2cc(-c3ccc4c(c3)OCO4)n(-c3ccccn3)n2)cc1 | 26.7% | – | 74.7% | 70% | 35.5% | 57.3% | –
14 | Cc1cccc(-c2nc(-c3ccc(C(N)=O)cc3)cn2-c2ccc(F)cc2)n1 | 19.1% | – | 34.5% | 25% | 16.2% | 35.1% | –
15 | NC(=O)c1ccc(-c2cc(-c3ccc4c(c3)OCO4)n(-c3nccs3)n2)cc1 | – | inactive | – | – | – | – | –
16 | NC(=O)c1ccc(-c2cc(-c3ccc(F)cc3)n(-c3ccccc3O)n2)cc1 | – | inactive | – | – | – | – | –
17 | OCc1ccc(-c2cc(-c3ccc4c(c3)OCO4)n(-c3ccccc3F)n2)cc1 | – | inactive | – | – | – | – | –
18 | COc1ccc(-n2cc(C(C)(C)C)nc2-c2cccc(C)n2)cc1F | 22.1% | – | – | – | – | – | –
19 | Cc1cccc(-c2nc(C(C)(C)C)cn2-c2ccc(F)cc2)n1 | 59% | – | – | – | – | – | –
20 | N#Cc1ccc(-c2cc(-c3ccc4c(c3)OCO4)n(-c3ccccc3F)n2)cc1 | – | inactive | – | – | – | – | –
21 | Cc1cccc(-c2nc(-c3ccc(C#N)cc3)cn2-c2ccc3c(c2)OCCO3)n1 | 28% | – | – | – | – | – | –

Row | Structure (SMILES) | Activity [1] | Activity (Homo sapiens) | inhibition [2] | inhibition [3] | inhibition [4] | inhibition [5] | also measured
22 | NC(=O)c1ccc(-c2cc(-c3ccc(F)cc3)n(-c3ccccn3)n2)cc1 | 23.7% | – | – | – | – | – | –
23 | Cc1cccc(-n2nc(-c3ccc(C(N)=O)cc3)cc2-c2ccc3c(c2)OCO3)n1 | 5.6% | – | 66.8% | 39.4% | 4.2% | 64% | Selectivity ratio [6]: 10; Selectivity ratio [7]: 10
24 | Cc1cccc(-c2nc(C(C)(C)C)cn2-c2ccc3c(c2)OCCO3)n1 | – | inactive | – | – | – | – | –
25 | N#Cc1ccc(-c2cn(-c3ccc4c(c3)OCO4)c(-c3ccccc3F)n2)cc1 | 12.3% | – | 36.6% | 13.3% | 30.5% | 63.6% | –
26 | Cc1cccc(-c2nc(-c3ccc(C(N)=O)cc3)cn2-c2ccc3c(c2)OCCO3)n1 | 0.7% | – | 49.3% | 28.5% | 13.4% | 25% | –
27 | NC(=O)c1ccc(-c2cc(-c3ccc(O)c(O)c3)n(-c3ccccc3O)n2)cc1 | 48.9% | – | 93.7% | 73.8% | 34.8% | 56.5% | Selectivity ratio [8]: > 10; Selectivity ratio [9]: > 10
28 | Cc1cccc(-n2nc(-c3ccc(C#N)cc3)cc2-c2ccc3c(c2)OCO3)n1 | 15.4% | – | 77.7% | 53.6% | 31.4% | 73.4% | –
29 | COc1ccc(-n2cc(-c3ccc(C#N)cc3)nc2-c2cccc(C)n2)cc1F | 57% | – | – | – | – | – | –
30 | COc1ccc(-n2cc(-c3ccc(C(N)=O)cc3)nc2-c2cccc(C)n2)cc1F | 9.1% | – | – | – | – | – | –
31 | COc1ccccc1-n1nc(-c2ccc(C(N)=O)cc2)cc1-c1ccc2c(c1)OCO2 | – | inactive | – | – | – | – | –
32 | NC(=O)c1ccc(-c2cn(-c3ccc4c(c3)OCO4)c(-c3ccccn3)n2)cc1 | 21.6% | – | 73.7% | 65.6% | 24.5% | 54.8% | –
33 | NC(=O)c1ccc(-c2nc(-c3ccccn3)c(-c3ccc4c(c3)OCO4)[nH]2)cc1 [SB-431542] | 55% | – | – | – | – | – | –
34 | COc1ccc(-c2cc(-c3ccc(C(N)=O)cc3)nn2-c2ccccn2)cc1OC | 5.3% | – | – | – | – | – | –
35 | O=C(O)c1ccc(-c2cc(-c3ccc4c(c3)OCO4)n(-c3ccccc3F)n2)cc1 | 5.4% | – | – | – | – | – | –
36 | Cc1cccc(-c2nc(-c3ccc(C#N)cc3)cn2-c2ccc(F)cc2)n1 | 20.2% | – | – | – | – | – | –
37 | NC(=O)c1ccc(-c2cc(-c3ccccc3F)n(-c3ccc4c(c3)OCO4)n2)cc1 | 0.52% | – | 41.9% | 3.2% | 50.9% | 57.4% | –
38 | NC(=O)c1ccc(-c2cc(-c3ccc4c(c3)OCO4)n(-c3ccccc3C(F)(F)F)n2)cc1 | – | inactive | – | – | – | – | –
39 | Cc1cccc(-c2nc(-c3ccc(C#N)cc3)cn2-c2ccc3c(c2)OCO3)n1 | 4% | – | 76.9% | 45.5% | 33.9% | 44.6% | –
40 | NC(=O)c1ccc(-c2cc(-c3ccccn3)n(-c3ccc4c(c3)OCO4)n2)cc1 | – | inactive | – | – | – | – | –
41 | COc1ccc(-c2cc(-c3ccc(C(N)=O)cc3)nn2-c2ccccc2F)cc1OC | 19.4% | – | 70.4% | 32.1% | 5.3% | 65.8% | –
